# Experimental data from PMC5582369 (British Journal of Clinical Pharmacology, 2017).
# Experiments:
# Na+/H+ exchange = conditions: healthy volunteers, cited from earlier work
# [1] = Cefadroxil plasma pharmacokinetics, phase 1 two-period crossover study; assay type: in vivo, healthy volunteers (human)
# PepT1 = conditions: in vitro; cited from earlier work
# [2] = Tenapanor plasma concentration; assay type: in vivo, healthy volunteers (human); conditions: tenapanor 15 mg b.i.d., day 5
# Outline: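 Blood was drawn predose and 1, 2 and 4 h after the day-5 morning dose of the test compound (15 mg twice daily from day 1). Plasma was extracted liquid–liquid with a deuterated internal standard, evaporated under nitrogen and reconstituted. Analysis was by LC-MS/MS, validated over 0.500–100 ng ml–1, with a lower limit of quantitation of 0.5 ng ml–1.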
# NHE3 = target: T1, NHE3 (Homo sapiens, UniProt P48764); test: Stool frequency and consistency; assay type: in vivo, healthy volunteers (human); conditions: mean ± SD over overall tenapanor 15 mg b.i.d. dosing period; day –1: 3.7 ± 1.0
# T1 sequence (P48764 26-834): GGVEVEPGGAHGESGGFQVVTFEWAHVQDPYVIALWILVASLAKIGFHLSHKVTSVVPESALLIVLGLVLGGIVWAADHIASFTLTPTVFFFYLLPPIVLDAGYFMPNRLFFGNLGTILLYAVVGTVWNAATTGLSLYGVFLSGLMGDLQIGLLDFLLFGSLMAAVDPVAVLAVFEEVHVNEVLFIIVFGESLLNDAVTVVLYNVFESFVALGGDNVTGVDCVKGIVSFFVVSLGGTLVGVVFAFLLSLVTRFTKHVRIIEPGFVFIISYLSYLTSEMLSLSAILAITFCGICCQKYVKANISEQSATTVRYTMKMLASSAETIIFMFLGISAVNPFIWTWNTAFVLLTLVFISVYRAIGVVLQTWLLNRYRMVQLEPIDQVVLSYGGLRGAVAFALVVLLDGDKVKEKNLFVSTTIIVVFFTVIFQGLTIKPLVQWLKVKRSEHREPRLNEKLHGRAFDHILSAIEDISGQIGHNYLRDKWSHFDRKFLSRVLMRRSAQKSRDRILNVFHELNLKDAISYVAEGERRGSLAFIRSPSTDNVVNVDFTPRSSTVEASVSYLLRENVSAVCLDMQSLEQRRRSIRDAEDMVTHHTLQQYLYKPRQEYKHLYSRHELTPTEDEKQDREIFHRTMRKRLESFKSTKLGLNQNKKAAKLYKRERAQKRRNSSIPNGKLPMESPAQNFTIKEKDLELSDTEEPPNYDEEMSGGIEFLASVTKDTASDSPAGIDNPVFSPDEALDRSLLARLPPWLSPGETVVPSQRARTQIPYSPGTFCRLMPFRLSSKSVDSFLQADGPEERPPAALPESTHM
# [3] = Safety and tolerability assessments; assay type: in vivo, healthy volunteers (human)
# Outline: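 Healthy adults (18–50 y, BMI 18–30 kg m–2, 50–100 kg) got the oral test compound 15 mg twice daily for 4 days, then a single 15 mg dose with a 500 mg probe cephalosporin on day 5, 5–10 min before standardized meals. Adverse events were monitored from screening to follow-up, 7–10 days after the last dose. Vital signs, ECGs, physical exams and clinical labs were also collected.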
# [4] = whole study, all AEs occurred in the tenapanor treatment period
structure (smiles),measurement,setting,value
N=C(N)NC(=O)c1nc(Cl)c(N)nc1N [Amiloride],Effect on gastrointestinal uptake of amoxicillin,Na+/H+ exchange,decrease the gastrointestinal uptake
same,Effect on amoxicillin absorption in the gut,Na+/H+ exchange; jejunal perfusion with amiloride and amoxicillin,did not affect amoxicillin absorption
CC1=C(C(=O)O)N2C(=O)[C@@H](NC(=O)[C@H](N)c3ccc(O)cc3)[C@H]2SC1 [Cefadroxil],t½ (apparent terminal half-life) of cefadroxil,"[1]; cefadroxil 500 mg alone, geometric mean (GCV, %), n = 28",2.0 (11.1) h
same,Tmax,"[1]; human, plasma, oral, 500 mg",1.5 h
same,Affinity for PepT1,PepT1,moderate affinity
CN1Cc2c(Cl)cc(Cl)cc2[C@H](c2cccc(S(=O)(=O)NCCOCCOCCNC(=O)NCCCCNC(=O)NCCOCCOCCNS(=O)(=O)c3cccc([C@@H]4CN(C)Cc5c(Cl)cc(Cl)cc54)c3)c2)C1 [Tenapanor],Detection of tenapanor in plasma,[2],not detected in plasma
same,BSFS score (stool consistency),NHE3,5.4 ± 1.2
same,Serious AEs or discontinuations due to AEs,"[3]; during the study, 28 volunteers",No serious AEs or discontinuations due to AEs
same,Tolerability,"[3]; tenapanor 15 mg b.i.d., 28 volunteers",generally well tolerated
same,Abdominal distension (n volunteers),[3]; [4],4
same,Abdominal pain (n volunteers),[3]; [4],4
same,Abnormal gastrointestinal sounds (n volunteers),[3]; [4],3
same,Diarrhoea (n volunteers),[3]; [4],2
same,Flatulence (n volunteers),[3]; [4],2
